# According to ChEMBL document CHEMBL1138007, “Examining the correlations between GSK-3 inhibitory properties and anti-convulsant efficacy of valproate and valproate-related compounds” (Bioorg Med Chem Lett, 2004):
# The source made the active and inactive calls. The rule behind the calls is not given here.
# System: not listed separately
# Experiment: Inhibitory activity (4 mM) against Glycogen synthase kinase-3 beta, expressed as percent control
# Set-up: scale not given: the % may be the effect or the level left
# Conditions: in the assay text read “(0.5 mM)” for “(4 mM)”
# Summary of the method: (§1)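 Recombinant GSK-3α or β, preincubated with compound (0-4 mM), then given phospho-glycogen synthase peptide-2 substrate and [γ-³²P]-ATP plus unlabelled ATP. Buffer: 20 mM MOPS, 0.25 mM Mg acetate, 5 mM MgCl₂, 5 mM β-glycerophosphate, 1 mM EGTA, 0.25 mM Na₃VO₄, 0.25 mM DTT. Reaction ran 30 min at 30 °C, then was spotted on phosphocellulose, acid-washed and scintillation-counted. Background-subtracted counts were normalized to uninhibited activity.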
row,Control [%],SMILES
1,56.1,CCC(CC)C(=O)O

# System: not listed separately
# Experiment: Anti-convulsant activity in experimental animal model; + = less effective
# Type: functional
# Conditions: not given
row,SMILES,Activity
1,CCC(CC)C(=O)O,Weak activity

# System: not listed separately
# Experiment: Anti-convulsant activity in experimental animal model; ++ = relative to valproate
# Type: functional
# Conditions: not given
row,SMILES,Activity
1,CC/C=C(\CCC)C(=O)O,Active
2,CCCC(CCC)C(=O)O,Active

# System: not listed separately
# Experiment: Inhibitory activity (0.5 mM) against Glycogen synthase kinase-3 beta, expressed as percent control
# Set-up: scale not given: the % may be the effect or the level left
# Conditions: not given
# Summary of the method: as §1
row,Control [%],SMILES
1,56.1,CCC(CC)C(=O)O

# Molecular target: Glycogen synthase kinase-3 alpha (Homo sapiens) (UniProt P49840)
# Sequence (P49840 2-483 limits assumed): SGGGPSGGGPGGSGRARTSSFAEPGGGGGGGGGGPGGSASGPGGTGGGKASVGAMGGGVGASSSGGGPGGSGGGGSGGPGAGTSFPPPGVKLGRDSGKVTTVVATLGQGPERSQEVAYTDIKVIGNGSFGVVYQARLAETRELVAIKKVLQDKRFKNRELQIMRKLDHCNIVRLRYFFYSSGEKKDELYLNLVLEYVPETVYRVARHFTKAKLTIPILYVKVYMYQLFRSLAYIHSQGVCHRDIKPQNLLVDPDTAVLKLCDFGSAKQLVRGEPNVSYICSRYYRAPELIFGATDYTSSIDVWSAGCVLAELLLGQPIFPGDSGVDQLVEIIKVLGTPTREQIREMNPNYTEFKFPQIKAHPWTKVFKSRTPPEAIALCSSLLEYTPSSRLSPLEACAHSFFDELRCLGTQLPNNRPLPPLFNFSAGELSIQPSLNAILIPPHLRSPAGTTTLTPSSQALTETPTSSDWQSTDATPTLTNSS
# Experiment: Inhibitory activity (0.5 mM) against Glycogen synthase kinase-3 alpha, expressed as percent control
# Set-up: scale not given: the % may be the effect or the level left
# Conditions: not given
# Summary of the method: as §1
row,Control [%],SMILES
1,88.3,CCC(CC)C(=O)O

# Molecular target: Glycogen synthase kinase-3 alpha (Homo sapiens) (UniProt P49840)
# Experiment: Inhibitory activity against Glycogen synthase kinase-3 alpha, expressed as percent control
# Set-up: concentration or dose not given beside the values
# Conditions: not given
# Summary of the method: as §1
row,Control [%],SMILES
1,54.2,CCCC(CCC)C(=O)NO
2,67.4,CCCC(C)(CCC)C(=O)O
3,99.9,C=CCC(CCC)C(=O)OC (stereo not given)
4,100,CC/C=C(\CCC)C(=O)O
5,99.2,C=CCC(CCC)C(=O)O (stereo not given)
6,104,CCCC(CCC)C(=O)OC
7,87.9,C=CCC(CCC)C(=O)OC(C)C (stereo not given)
8,96.6,CCCC(CCC)C(N)=O
9,61.3,CC/C=C(\CCC)C(=O)OC
10,99.7,CCCC(C)(CCC)C(=O)OC
11,80.4,CCCC(CCC)C(=O)O

# System: not listed separately
# Experiment: Inhibitory activity (20 mM) against Glycogen synthase kinase-3 beta, expressed as percent control
# Set-up: scale not given: the % may be the effect or the level left
# Conditions: not given
row,Control [%],SMILES
1,4.6,O=C1NC(=O)C(c2ccccc2[N+](=O)[O-])=C1Nc1ccc(O)c(Cl)c1
2,19.5,[Cl-].[Li+]

# System: not listed separately
# Experiment: Anti-convulsant activity in experimental animal model; +++ = more effective
# Type: functional
# Conditions: not given
row,SMILES,Activity
1,CCCC(CCC)C(=O)NO,Active
2,CCCC(C)(CCC)C(=O)O,Active
3,C=CCC(CCC)C(=O)O (stereo not given),Active
4,CCCC(CCC)C(N)=O,Active

# Molecular target: Glycogen synthase kinase-3 alpha (Homo sapiens) (UniProt P49840)
# Experiment: Inhibitory activity (4 mM) against Glycogen synthase kinase-3 alpha, expressed as percent control
# Set-up: scale not given: the % may be the effect or the level left
# Conditions: not given
# Summary of the method: as §1
row,Control [%],SMILES
1,0.5,CCC(CC)C(=O)O

# System: not listed separately
# Experiment: Inhibitory activity against Glycogen synthase kinase-3 beta, expressed as percent control
# Set-up: concentration or dose not given beside the values
# Conditions: not given
# Summary of the method: as §1
row,Control [%],SMILES
1,49.1,CCCC(CCC)C(=O)NO
2,24.8,CCCC(C)(CCC)C(=O)O
3,123,C=CCC(CCC)C(=O)OC (stereo not given)
4,91.3,CC/C=C(\CCC)C(=O)O
5,57.7,C=CCC(CCC)C(=O)O (stereo not given)
6,81.8,CCCC(CCC)C(=O)OC
7,110,C=CCC(CCC)C(=O)OC(C)C (stereo not given)
8,83.9,CCCC(CCC)C(N)=O
9,33.3,CC/C=C(\CCC)C(=O)OC
10,122,CCCC(C)(CCC)C(=O)OC
11,35.5,CCCC(CCC)C(=O)O
